Measurements taken from ChEMBL document CHEMBL4825702, “5-Aminonaphthalene derivatives as selective nonnucleoside nuclear receptor binding SET domain-protein 2 (NSD2) inhibitors for the treatment of multiple myeloma” (Eur J Med Chem, 2021).
The source made the active and inactive calls. The calls are words filed in the database; no cut-off is given here.

Experiments:
MV4-11 [1] = assay: Antiproliferative activity against human MV4-11 cells assessed as reduction in cell viability incubated for 6 days by CCK8 assay
[2] = AUC in CD-1 mouse at 2 mg/kg, iv measured up to 24 hrs by LC-MS/MS; assay type: ADME, organism-based; set-up: route intravenous, dose 2 mg/kg, time <=24; settings: in vivo
Summary of the method: (§1)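 CD-1 mice given a single 2 mg/kg dose i.p. or i.v. (n = 3 per group). Blood sampled at 0, 0.083, 0.25, 0.5, 1, 2, 4, 6, 8 and 24 h and centrifuged for plasma, with internal standard added. Plasma deproteinized with methanol/acetonitrile (1:1), supernatant diluted with acetonitrile/water, and compound measured by LC/MS/MS.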

[3] = Half life in CD-1 mouse at 2 mg/kg, iv measured up to 24 hrs by LC-MS/MS; assay type: ADME, organism-based; settings: in vivo
Summary of the method: as §1

[4] = Inhibition of PAK1 transcriptional activity in human KMS-11 cells assessed as reduction in H3K36 methylation at 10 uM measured after 72 hrs by chip q-PCR analysis
MV4-11 [5] = assay: cells; settings: Homo sapiens, MV4-11, 72 h, read-out: Activity
[6] = Clearance in CD-1 mouse at 2 mg/kg, iv measured up to 24 hrs by LC-MS/MS; assay type: ADME, organism-based; settings: in vivo
Summary of the method: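 CD-1 mice given a single 2 mg/kg i.v. dose (n = 3). Plasma collected at 0–24 h (0.083, 0.25, 0.5, 1, 2, 4, 6, 8, 24 h), deproteinized with methanol/acetonitrile 1:1 and analysed by LC/MS/MS. Clearance derived from the plasma concentration–time data.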

RS4-11 [7] = assay: Antiproliferative activity against human RS4-11 cells assessed as reduction in cell viability at 1 to 100 uM by CCK8 assay; assay type: functional, cell-based; settings: dose 1-100 µM, time 6.0 day, TDE = time-dependent effect
[8] = biological target: T1, Histone-lysine N-methyltransferase NSD2 (Homo sapiens, UniProt O96028); assay: Inhibition of recombinant human N-terminal GST-tagged NSD2 CD (941 to 1240 residues) expressed in Escherichia coli using SAM as substrate in presence of nucleosomes by AlphaLISA method
T1 sequence (O96028 whole entry): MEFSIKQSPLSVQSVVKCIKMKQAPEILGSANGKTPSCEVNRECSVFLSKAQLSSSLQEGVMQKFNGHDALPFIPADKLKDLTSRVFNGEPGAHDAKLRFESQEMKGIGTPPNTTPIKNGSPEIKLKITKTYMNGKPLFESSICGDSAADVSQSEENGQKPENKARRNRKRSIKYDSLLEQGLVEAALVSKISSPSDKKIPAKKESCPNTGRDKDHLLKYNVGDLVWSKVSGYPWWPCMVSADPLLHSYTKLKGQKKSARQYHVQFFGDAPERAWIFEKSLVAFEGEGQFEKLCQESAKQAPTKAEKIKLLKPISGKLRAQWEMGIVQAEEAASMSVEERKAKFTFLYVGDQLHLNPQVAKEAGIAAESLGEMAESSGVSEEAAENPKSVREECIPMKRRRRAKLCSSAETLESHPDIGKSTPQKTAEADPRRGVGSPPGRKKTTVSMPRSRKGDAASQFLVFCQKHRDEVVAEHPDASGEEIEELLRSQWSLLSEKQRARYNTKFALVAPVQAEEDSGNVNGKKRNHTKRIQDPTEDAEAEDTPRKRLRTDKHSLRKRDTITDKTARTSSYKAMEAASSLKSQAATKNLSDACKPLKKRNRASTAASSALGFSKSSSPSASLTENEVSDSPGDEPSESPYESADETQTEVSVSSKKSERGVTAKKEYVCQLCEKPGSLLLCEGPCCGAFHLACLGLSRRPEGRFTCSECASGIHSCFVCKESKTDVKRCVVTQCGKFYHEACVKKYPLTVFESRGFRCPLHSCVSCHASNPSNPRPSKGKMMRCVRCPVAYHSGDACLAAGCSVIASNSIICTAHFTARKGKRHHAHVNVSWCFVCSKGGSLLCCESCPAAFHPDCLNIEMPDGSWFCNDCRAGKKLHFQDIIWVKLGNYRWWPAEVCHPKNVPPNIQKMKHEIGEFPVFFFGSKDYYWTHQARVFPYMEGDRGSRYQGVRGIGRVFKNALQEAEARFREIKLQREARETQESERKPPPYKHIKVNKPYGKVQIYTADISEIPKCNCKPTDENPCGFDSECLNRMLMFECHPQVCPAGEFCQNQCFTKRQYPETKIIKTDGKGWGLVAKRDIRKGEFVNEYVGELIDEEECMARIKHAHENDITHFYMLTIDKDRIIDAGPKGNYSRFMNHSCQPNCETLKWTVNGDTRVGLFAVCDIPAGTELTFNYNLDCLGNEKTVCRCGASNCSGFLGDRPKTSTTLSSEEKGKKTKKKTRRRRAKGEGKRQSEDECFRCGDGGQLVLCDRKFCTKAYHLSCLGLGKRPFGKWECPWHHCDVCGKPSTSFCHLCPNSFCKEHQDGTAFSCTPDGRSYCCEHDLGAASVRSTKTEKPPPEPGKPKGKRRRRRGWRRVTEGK

[9] = biological target: Ras-related protein R-Ras2 (Homo sapiens) (UniProt P62070); assay: Inhibition of RRAS2 transcriptional activity in human KMS-11 cells assessed as reduction in H3K36 methylation at 10 uM measured after 72 hrs by chip q-PCR analysis; assay type: cell-based
Summary of the method: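 KMS11 cells treated with test agent or DMSO. ChIP with magnetic-bead enzymatic chromatin IP kit using anti-H3K36me2, anti-histone H3 and IgG control antibodies. H3K36me2 quantified by qPCR with primers spanning the promoter regions of TGFA, MET, PAK1 and RRAS2.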

KMS-11 [10] = assay: Induction of apoptosis in human KMS-11 cells incubated for 72 hrs by annexin-V/FITC and propidium iodide staining based flow cytometry analysis; assay type: functional, cell-based; settings: dose 5-10 µM
RS4-11 [11] = assay: Antitumor activity against human RS4-11 cells xenografted in SCID mouse assessed as tumor growth inhibition at 50 mg/kg, ip qd administered consecutively for 21 days relative to control; settings: RS4-11, ip, 504 h, read-out: TGI
KMS-11 [12] = assay: Antiproliferative activity against human KMS-11 cells assessed as reduction in cell viability incubated for 6 days by CCK8 assay; settings: KMS-11, 6 days
[13] = Tmax in CD-1 mouse at 2 mg/kg, ip measured up to 24 hrs by LC-MS/MS; assay type: ADME, organism-based; settings: in vivo
Summary of the method: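 CD-1 mice dosed at 2 mg/kg i.p. or i.v., n = 3 per group. Blood sampled at 0, 0.083, 0.25, 0.5, 1, 2, 4, 6, 8 and 24 h and spun for plasma. Internal standard added, deproteinized with methanol/acetonitrile (1:1), supernatant diluted and analysed by LC/MS/MS.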

[14] = biological target: Histone-lysine N-methyltransferase, H3 lysine-36 specific (Homo sapiens, UniProt Q96L73); assay: Inhibition of NSD1 (unknown origin) using SAM as substrate preincubated for 10 mins followed by substrate addition measured after 4 hrs by AlphaLISA method
Sequence of Histone-lysine N-methyltransferase, H3 lysine-36 specific (Q96L73 whole entry): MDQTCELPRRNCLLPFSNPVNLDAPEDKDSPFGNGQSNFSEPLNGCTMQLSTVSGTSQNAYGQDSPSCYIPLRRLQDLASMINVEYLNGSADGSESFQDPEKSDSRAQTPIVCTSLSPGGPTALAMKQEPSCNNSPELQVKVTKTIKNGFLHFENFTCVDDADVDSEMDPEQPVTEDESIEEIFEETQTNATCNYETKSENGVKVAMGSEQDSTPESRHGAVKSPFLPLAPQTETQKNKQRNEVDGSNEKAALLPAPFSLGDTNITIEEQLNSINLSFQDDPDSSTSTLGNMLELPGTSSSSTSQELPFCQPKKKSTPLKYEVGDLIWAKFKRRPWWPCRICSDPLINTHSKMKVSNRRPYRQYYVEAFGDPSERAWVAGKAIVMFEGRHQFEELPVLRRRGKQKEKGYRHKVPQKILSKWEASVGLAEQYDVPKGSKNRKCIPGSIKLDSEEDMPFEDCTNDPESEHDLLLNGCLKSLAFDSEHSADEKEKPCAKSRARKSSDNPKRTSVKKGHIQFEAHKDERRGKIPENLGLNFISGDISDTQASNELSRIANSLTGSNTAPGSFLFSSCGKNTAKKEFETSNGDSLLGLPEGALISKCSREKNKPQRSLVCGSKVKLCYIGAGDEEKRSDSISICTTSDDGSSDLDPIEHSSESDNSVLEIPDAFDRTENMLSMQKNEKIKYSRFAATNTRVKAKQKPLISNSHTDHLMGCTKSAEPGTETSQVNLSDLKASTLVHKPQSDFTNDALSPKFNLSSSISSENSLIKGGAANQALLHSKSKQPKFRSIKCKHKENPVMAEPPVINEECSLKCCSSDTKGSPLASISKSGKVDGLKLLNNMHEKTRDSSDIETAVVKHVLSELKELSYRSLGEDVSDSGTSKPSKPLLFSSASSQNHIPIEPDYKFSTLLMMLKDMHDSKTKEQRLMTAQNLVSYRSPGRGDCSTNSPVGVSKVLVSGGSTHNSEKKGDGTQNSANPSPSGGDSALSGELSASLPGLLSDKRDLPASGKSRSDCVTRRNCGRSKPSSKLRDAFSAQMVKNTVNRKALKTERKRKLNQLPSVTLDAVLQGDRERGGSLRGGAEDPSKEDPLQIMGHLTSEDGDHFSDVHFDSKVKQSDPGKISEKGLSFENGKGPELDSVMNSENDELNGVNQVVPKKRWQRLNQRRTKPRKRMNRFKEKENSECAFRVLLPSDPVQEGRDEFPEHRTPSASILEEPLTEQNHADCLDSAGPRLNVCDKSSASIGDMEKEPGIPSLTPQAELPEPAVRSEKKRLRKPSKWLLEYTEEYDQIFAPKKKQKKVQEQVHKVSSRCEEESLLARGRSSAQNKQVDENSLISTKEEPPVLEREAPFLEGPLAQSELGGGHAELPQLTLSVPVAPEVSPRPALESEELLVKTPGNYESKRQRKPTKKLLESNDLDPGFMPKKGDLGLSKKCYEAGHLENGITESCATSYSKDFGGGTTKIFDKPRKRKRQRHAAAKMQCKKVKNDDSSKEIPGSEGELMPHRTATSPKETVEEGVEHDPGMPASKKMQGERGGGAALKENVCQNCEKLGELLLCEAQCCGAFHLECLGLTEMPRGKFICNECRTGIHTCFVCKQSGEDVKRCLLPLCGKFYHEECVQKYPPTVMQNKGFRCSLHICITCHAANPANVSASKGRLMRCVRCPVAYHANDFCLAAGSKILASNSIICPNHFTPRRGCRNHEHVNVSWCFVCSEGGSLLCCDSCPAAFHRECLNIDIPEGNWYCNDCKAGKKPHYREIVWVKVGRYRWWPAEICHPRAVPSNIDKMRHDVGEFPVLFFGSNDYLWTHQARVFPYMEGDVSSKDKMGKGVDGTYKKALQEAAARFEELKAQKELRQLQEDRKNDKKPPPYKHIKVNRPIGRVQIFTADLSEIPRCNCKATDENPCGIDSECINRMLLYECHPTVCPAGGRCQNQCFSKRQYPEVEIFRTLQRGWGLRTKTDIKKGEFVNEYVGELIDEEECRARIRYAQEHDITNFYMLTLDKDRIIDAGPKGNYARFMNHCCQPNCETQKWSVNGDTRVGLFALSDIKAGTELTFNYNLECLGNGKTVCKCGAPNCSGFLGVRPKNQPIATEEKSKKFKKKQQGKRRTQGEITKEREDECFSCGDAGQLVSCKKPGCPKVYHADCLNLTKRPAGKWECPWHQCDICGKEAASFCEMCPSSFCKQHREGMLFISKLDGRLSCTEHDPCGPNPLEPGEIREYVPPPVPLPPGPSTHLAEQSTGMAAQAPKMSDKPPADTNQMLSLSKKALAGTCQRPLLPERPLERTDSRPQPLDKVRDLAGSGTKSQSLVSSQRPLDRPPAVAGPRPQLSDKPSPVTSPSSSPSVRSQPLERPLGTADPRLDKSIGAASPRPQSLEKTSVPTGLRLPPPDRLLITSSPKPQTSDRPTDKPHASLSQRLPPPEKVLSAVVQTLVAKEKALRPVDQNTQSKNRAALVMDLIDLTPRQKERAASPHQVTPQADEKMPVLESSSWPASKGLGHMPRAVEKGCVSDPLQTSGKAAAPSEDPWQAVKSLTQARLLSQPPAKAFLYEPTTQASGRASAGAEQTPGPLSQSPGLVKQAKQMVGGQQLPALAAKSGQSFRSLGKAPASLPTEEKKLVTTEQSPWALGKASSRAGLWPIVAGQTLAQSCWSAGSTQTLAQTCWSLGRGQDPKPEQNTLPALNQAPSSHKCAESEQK

Sequence of Ras-related protein R-Ras2 (Homo sapiens) (P62070 whole entry): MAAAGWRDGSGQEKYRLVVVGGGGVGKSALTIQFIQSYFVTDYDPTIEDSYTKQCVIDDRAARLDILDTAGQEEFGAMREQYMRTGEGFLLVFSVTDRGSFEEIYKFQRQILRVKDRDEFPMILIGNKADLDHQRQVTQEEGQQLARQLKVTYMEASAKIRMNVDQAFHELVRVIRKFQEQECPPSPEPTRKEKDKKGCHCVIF

Cl.Nc1cccc2c(S(=O)(=O)NCc3ccccc3)cccc12
Activity (MV4-11 [1]): Active
AUC at 24 h [2]: 204 ng·h/mL
half-life [3]: 39.6 min
inhibition [4]: Active
viability at 5 µM (MV4-11 [5]): 94.4%
clearance [6]: 163 mL/min/kg
Activity (RS4-11 [7]): Tde
IC50 [8]: 2700 nM
inhibition [9]: Active
Activity (KMS-11 [10]): Dose-Dependent Effect
inhibition in vivo at 50 mg/kg (RS4-11 [11]): 37.2%
IC50 (KMS-11 [12]): 1880 nM
Tmax [13]: 4.98 min
IC50 [14]: > 20000 nM
